Data published in ChEMBL document CHEMBL4513216, “Probing the Open Global Health Chemical Diversity Library for Multistage-Active Starting Points for Next-Generation Antimalarials” (ACS Infect Dis, 2020).

Experiment: Toxicity liver stage against HepG2, at 10uM
Assay type: cell-based
Set-up: test concentration 10 uM, cell line HepG2-A16-CD81EGFP
Details: human, HepG2-A16-CD81EGFP cells; read-out: INHIBITION
Summary of the method: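 Uninfected HepG2-A16-CD81EGFP cells, 3 × 10^3 per well, 1536-well, plated on prespotted compound at 10 μM final, parasite-free screening media added to match infected plates; puromycin 10 μM positive, DMSO 0.5% negative; run in parallel with 48 h PbLuc assay at 37 °C, 5% CO2; viability by CellTiter-Glo luminescence, normalized to controls.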

SMILES | cytotoxicity at 10 µM [%]
CCN(CC(=O)NC(C)C)S(=O)(=O)N1CCCCCC1 | 2.37
CCN(CC)C[C@H]1CN2CC[C@H]1C[C@@H]2CNC(=O)Nc1ccsc1 | -17.8
Cc1ccccc1CSc1ncccc1C(=O)N(C)C | -7.24
COc1ccc(C(=O)N(CCO)Cc2ccccc2)c(OC)n1 | 3.33
O=C(c1cccnc1SCc1ccccc1)N1CCOCC1 | 4.74
O=C(N[C@H]1CCCC[C@@H]1O)c1cccc(-c2nc3ccccc3[nH]2)c1 | -3.65
CC(C)NC(=O)[C@H]1CCS(=O)(=O)[C@@H]2CN(c3ncc(F)cn3)C[C@H]12 | -136
CC(C)N(C)C(=O)C1=NOC2(CCN(C(=O)c3ccnnc3)C2)C1 (stereo unspecified) | -119
Cc1noc([C@@H]2C[C@H]3OCC[C@H]3N(S(=O)(=O)N(C)C)C2)n1 | -122
Cc1nc(CN2CCO[C@H]3CN(C(=O)Cc4cccs4)C[C@H]32)cs1 | -124
Cc1nc(C(=O)N2C[C@@H]3COC[C@]3(COCc3cccnc3)C2)cs1 | -1.92
COc1cc2[nH]c(C(=O)O)cc2c(OC)c1C | -1.51
Cc1ccc(CN(C)CC2(O)CCCN(C)C2)o1 (stereo unspecified) | -8.08
CCn1nc(C)c2nc(C(C)C)nc(NCCCn3ccnc3)c21 | 10.8
CCn1cc(Br)c(C(=O)NCc2cnn(C)c2)n1 | -11.9
Nc1nc(N)c2c(n1)OC1(CCN(C(=O)CC3CCNCC3)CC1)C2 | 5.41
CN(C)c1cc(C2CCCN2C(=O)c2noc3c2CCCC3)ccn1 (stereo unspecified) | 9.13
Cc1ccc(C(=O)N2CCOC(c3ncc(CN(C)C)[nH]3)C2)cc1F (stereo unspecified) | 0.388
CCN1C(=O)CC[C@@H]2N(C(=O)CCn3nccc3C)CCCC[C@@]21C | -3.41
CNc1cc(C)nc(C2COCCN2CCOc2ccc(F)cc2)n1 (stereo unspecified) | 3.18
O=C(C1CCC1)N1CCC(c2ncc3c(n2)CCNC3)CC1 | -25.1

SMILES | cytotoxicity at 10 µM [%]
Cc1ccc(-n2c(SCC(=O)O)nnc2-c2ccccc2)cc1 | -19.3
CN1CC(=O)N(C2CCNCC2)Cc2c(NC3CCC3)ncnc21 | 3.9
O=C(CN1CCCCCC1=O)NC1CCc2nccn2C1 (stereo unspecified) | 2.8
Fc1cccc(C(NCc2ncc[nH]2)c2ccccn2)c1 (stereo unspecified) | 3.95
C[C@H](O)c1cnn(-c2ccccc2)c1 | 0.503
COC(C)c1noc(CN(C)c2nccnc2C#N)n1 (stereo unspecified) | 0.462
COCCCn1ccc(NC2CCOCC2)n1 | 3.31
Cn1ccc2c(C(=O)NCC3(C(N)=O)CCOCC3)cccc21 | -1.21
CC(=O)N(C)CC(=O)NC1(c2ccc(Br)cc2)CC1 | -10.7
c1ccc(Cc2noc(CN3CCCC3C3CCCCC3)n2)cc1 (stereo unspecified) | 11.9
Cc1cc(CN2CCc3nn(C)c(=O)cc3C2)no1 | -9.01
CC(=O)c1c(F)cccc1N1CCC(C(N)=O)CC1 | 6.75
Cc1nc(CC(=O)N2CCN(Cc3ccc(C#N)cc3)CC2)cs1 | 1.91
Cc1noc(CCCC(=O)N(CCC(=O)O)Cc2ccc(F)c(F)c2)n1 | -11.3
CCc1sc(C(=O)Nc2cnn(CC(=O)NC3CC3)c2)cc1C | -2.17
N#Cc1ccnc(N2CCN(C(=O)c3ccc4c(c3)CCO4)CC2)c1 | -5.75
COC(=O)NC1(C(=O)Nc2ccc(-c3ncc[nH]3)cc2)CCCC1 | -14.4
Cc1ccccc1CS(=O)(=O)CC(=O)N(C)Cc1cccc(F)c1 | 4.8
CC(C)(C)OC(=O)N1CSC[C@@H]1C(=O)NCc1cccc(C#N)c1 | -5.88
CC(C)OCCC(=O)Nc1ncn(CC(=O)N2CCCCCC2)n1 | -1.61
CC(=O)N1CCN(C(=O)NCCCN(C)S(C)(=O)=O)CC1 | -7.33

SMILES | cytotoxicity at 10 µM [%]
Cc1cc(C(=O)N2CCCC2)ccc1NCCO | -3.87
O=C(CCn1c(=O)oc2ccccc21)NCC(O)c1ccc(F)c(F)c1 (stereo unspecified) | -12.5
Cc1ccc(C)c(Sc2nccn(C)c2=O)c1 | 6.43
C=C(C)CNC(C)c1ccc(S(C)(=O)=O)c(F)c1 (stereo unspecified) | 0.563
CC(CNC(=O)N1CCN(CC(F)F)CC1)Cc1cccs1 (stereo unspecified) | -4.92
CSCC(C)(O)CNC(=O)c1ccc(Br)cc1C (stereo unspecified) | 1.57
Cn1cc(Br)c(=O)c(NS(=O)(=O)c2ccc(F)cc2)c1 | -8.87
CC(CN1CCOCC1)NC(=O)N(C)Cc1ccc(Cl)s1 (stereo unspecified) | 7.21
CC(C)Oc1ncc(C(=O)N2CCC(NC(=O)C3CC3)CC2)cc1Cl | -20.8
Cc1ccc(N2CCCN(C(=O)c3cc(Cl)c[nH]3)CC2)nn1 | -9.12
Cc1nc(C)n(CC2CN(CC(=O)Nc3cccnc3)CCO2)n1 (stereo unspecified) | -12
Cc1cn(CC(=O)N(C)Cc2cccc3ncccc23)c(=O)[nH]c1=O | 14.2
Cc1cccnc1CN1CCN(c2noc(-c3ccccc3)n2)CC1 | 8.09
COCc1cc(CNCc2c(C)n(CC(N)=O)c3ccccc23)n[nH]1 | -0.31
CCNC(=O)[C@@H]1C[C@H](N)CN1C(=O)C1(c2ccc(OC)cc2)CCCC1 | 5.67
Cc1ccoc1C(=O)N1CCC(n2cc(-c3ccsc3)nn2)CC1 | 5.02
c1cncc(C[C@@H]2CC[C@H](CN3CCCOCC3)O2)c1 | 2.13
COc1ccc(-n2c(CCC(=O)O)nc3ccccc32)cc1CO | -0.334
COCc1noc(CCNC(=O)c2ccc(C3CCCO3)s2)n1 (stereo unspecified) | 3.19
CN1CCN(Cc2cnc(S(=O)(=O)CC3CC3)n2CC2CCCO2)CC1 (stereo unspecified) | -2.87
COc1ccccc1-n1cc(C(=O)NCCCn2ccnn2)cn1 | -6.01

SMILES | cytotoxicity at 10 µM [%]
O=C(c1ccc(=O)[nH]c1)N1CCCC2(C=Cc3ccccc3O2)CC1 (stereo unspecified) | 12.5
Cc1cccc(CN(C(=O)CS(C)(=O)=O)C(C)C)c1 | 1.68
CCCN1CC2(CCN(c3ccc(C(C)=O)cn3)CC2)CC1C(=O)O (stereo unspecified) | -0.909
CCC/C=C/c1ccc(CN2CCN(C)CC2)cn1 | -8.61
COC(=O)CCC(=O)NCc1cccnc1N1CCc2ccccc2C1 | -8.09
COc1cccc2c1OCC(CNC(=O)Cc1c(C)nc(N)nc1C)C2 (stereo unspecified) | -140
Cc1nccn1C1CCCN(C(=O)c2sccc2-n2cnnn2)C1 (stereo unspecified) | -12.2
Cc1cc(C(=O)NCCN2CCCC(C)C2)nn1C (stereo unspecified) | -2.79
Cc1cnn(CC(C)NCc2csc(-c3ccco3)n2)c1 (stereo unspecified) | 3.44
COCCN1CCN(Cc2c(C3CCNCC3)[nH]c3ncccc23)CC1 | -23.2
Cc1nn(C)c(Cl)c1CNCc1cccnc1N1CCCCC1 | -145
O=C(NCc1ccccn1)[C@]12COC[C@H]1CN(Cc1ccccc1F)C2 | 6.81
FC1(F)CCN(Cc2ccncc2)CC12CCN(c1cnccn1)C2 (stereo unspecified) | 3.19
CCOCC(=O)N1CCC2(CC1)COC(COCc1ccccn1)C2 (stereo unspecified) | -127
Cc1nc(COCc2cnc3n2CCN(C2CCC2)C3C)cs1 (stereo unspecified) | -3.82
CC(C)N(C)Cc1cnc2n1CCN(C(=O)Cc1ccsc1)C2 | -118
COc1cccc(C=CCCN2CCCN(C(C)=O)CC2)c1 | 6.67
O=C1OCCN1CC(=O)N1C[C@@H]2CC[C@H]1CN(C(=O)c1ccccc1)C2 | 5.46
